ChEMBL document CHEMBL4364301 (Eur J Med Chem, 2019)
Active and inactive are the calls of the source. The calls are words filed in the database; no cut-off is given here.

How the values were obtained:
[1] = Toxicity in NMRI mouse xenografted with human 22Rv1 cells assessed as body weight loss at 15 mg/kg, ip administered on day 7 and 14 and measured on day 49; format: organism-based; conditions: in vivo
[2] = test system: CWR22R; test: Antitumor activity against human 22Rv1 cells xenografted in NMRI mouse assessed as tumor volume doubling time at […] administered on day 7 and 14 (reference value: 2.7 day); format: functional
[3] = test system: CWR22R; test: Antitumor activity against human 22Rv1 cells xenografted in NMRI mouse assessed as inhibition of tumor growth by measuring T/C value at 15 mg/kg, iv administered on day 7 and 14 and measured on day 14; format: functional
Procedure, shortened: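 Male NMRI nu/nu mice, delivered at 4–6 weeks and quarantined at least 1 week, were implanted in the hind flank with cultured 22Rv1 cells. Mice were randomised at 80–200 mm³ tumour volume. Dosing was 15 mg/kg i.v. in 0.9% saline, given as three weekly treatments; controls received vehicle. Caliper tumour volumes were taken twice weekly, with T/C from group median relative tumour volumes, doubling/quadrupling times and body weight recorded.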

[4] = test system: CWR22R; test: Antitumor activity against human 22Rv1 cells xenografted in NMRI mouse assessed as reduction of tumor volume at […] administered on day 7 and 14 and measured on day 20; format: functional, organism-based
[5] = test system: CWR22R; test: Antitumor activity against human 22Rv1 cells xenografted in NMRI mouse assessed as tumor volume quadrupling time at […] administered on day 7 and 14 (reference value: 6.2 day); format: functional
[6] = test system: CWR22R; test: Antitumor activity against human 22Rv1 cells xenografted in NMRI mouse assessed as reduction of tumor volume at […] administered on day 7 and 14 and measured on day 10; format: functional, organism-based
[7] = Toxicity in NMRI mouse xenografted with human 22Rv1 cells assessed as survival rate at 15 mg/kg, ip administered on day 7 and 14 and measured on day 49; format: organism-based; conditions: in vivo
[8] = test system: VCaP; test: Antiproliferative activity against human VCaP cells assessed as T/C value at 3.2 x 10^1 uM incubated for 96 hrs by propidium iodide based 2D monolayer assay; format: functional
Procedure, shortened: (§1)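 VCaP cells in RPMI 1640 with 10% FCS at 37 °C, 5% CO2, seeded 4,000–20,000 cells/well and left 24 h before dosing. Compounds from DMSO stocks were diluted in half-log steps in medium, 10 concentrations 0.0032–100 μM, triplicate wells, max 0.3% DMSO. After 96 h, cells were washed, stained with 7 μg/ml propidium iodide plus 0.1% Triton X-100 for 1–2 h at room temperature, and fluorescence read at ex 530/em 620 nm.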

[9] = test system: LNCaP; test: Antiproliferative activity against human LNCAP cells assessed as T/C value at 1 x 10^-2 uM incubated for 96 hrs by propidium iodide based 2D monolayer assay; format: functional
Procedure, shortened: (§2)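 Cells were kept in RPMI 1640 with 25 mM HEPES, 10% FCS and gentamicin at 37 °C under 5% CO2, and plated at 4,000-20,000 cells/well. After 24 h recovery, compound in medium or medium alone (control wells) was added at 10 half-log concentrations from 0.0032 to 100 µM, in triplicate, with at most 0.3% DMSO. After 96 h, wells were PBS-washed, stained with 7 µg/ml PI and 0.1% Triton X-100, and fluorescence read at 530/620 nm. IC50 came from a 4-parameter fit, geometric mean.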

[10] = test system: VCaP; test: Antiproliferative activity against human VCaP cells assessed as T/C value at 3.2 uM incubated for 96 hrs by propidium iodide based 2D monolayer assay; format: functional; procedure, shortened: as §2
[11] = test system: DU-145; test: Antiproliferative activity against human DU145 cells assessed as T/C value at 3.2 x 10^1 uM incubated for 96 hrs by propidium iodide based 2D monolayer assay; format: functional; procedure, shortened: as §2
[12] = test system: LNCaP; test: Antiproliferative activity against human LNCAP cells assessed as T/C value at 1 x 10^1 uM incubated for 96 hrs by propidium iodide based 2D monolayer assay; format: functional; procedure, shortened: as §2
[13] = test system: VCaP; test: Antiproliferative activity against human VCaP cells assessed as T/C value at 1 uM incubated for 96 hrs by propidium iodide based 2D monolayer assay; format: functional; procedure, shortened: as §2
[14] = test system: VCaP; test: Antiproliferative activity against human VCaP cells assessed as T/C value at 3.2 x 10^-3 uM incubated for 96 hrs by propidium iodide based 2D monolayer assay; format: functional; procedure, shortened: as §1
[15] = test system: CWR22R; test: Antiproliferative activity against human 22Rv1 cells assessed as T/C value at 3.2 x 10^-2 uM incubated for 96 hrs by propidium iodide based 2D monolayer assay; format: functional; procedure, shortened: as §2
[16] = test system: CWR22R; test: Antiproliferative activity against human 22Rv1 cells assessed as T/C value at 1 x 10^-2 uM incubated for 96 hrs by propidium iodide based 2D monolayer assay; format: functional; procedure, shortened: as §2
[17] = test system: VCaP; test: Antiproliferative activity against human VCaP cells assessed as T/C value at 3.2 x 10^-1 uM incubated for 96 hrs by propidium iodide based 2D monolayer assay; format: functional; procedure, shortened: as §1
[18] = test system: LNCaP; test: Antiproliferative activity against human LNCAP cells assessed as T/C value at 1 uM incubated for 96 hrs by propidium iodide based 2D monolayer assay; format: functional; procedure, shortened: as §2
[19] = test system: DU-145; test: Antiproliferative activity against human DU145 cells assessed as T/C value at 3.2 uM incubated for 96 hrs by propidium iodide based 2D monolayer assay; format: functional; procedure, shortened: as §2
[20] = test system: VCaP; test: Antiproliferative activity against human VCaP cells assessed as T/C value at 1 x 10^-1 uM incubated for 96 hrs by propidium iodide based 2D monolayer assay; format: functional; procedure, shortened: as §2
[21] = test system: VCaP; test: Antiproliferative activity against human VCaP cells assessed as T/C value at 1 x 10^2 uM incubated for 96 hrs by propidium iodide based 2D monolayer assay; format: functional; procedure, shortened: as §2
[22] = test system: CWR22R; test: Antiproliferative activity against human 22Rv1 cells assessed as T/C value at 3.2 x 10^-1 uM incubated for 96 hrs by propidium iodide based 2D monolayer assay; format: functional; procedure, shortened: as §2
[23] = test system: LNCaP; test: Antiproliferative activity against human LNCAP cells assessed as reduction in cell growth incubated for 96 hrs by propidium iodide based 2D monolayer assay; format: functional
Procedure, shortened: as §2, with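 “After” for “Cells were kept in RPMI 1640 with 25 mM HEPES, 10% FCS and gentamicin at 37 °C under 5% CO2, and plated at 4,000-20,000 cells/well. After”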

[24] = test system: LNCaP; test: Antiproliferative activity against human LNCAP cells assessed as T/C value at 3.2 x 10^-2 uM incubated for 96 hrs by propidium iodide based 2D monolayer assay; format: functional; procedure, shortened: as §2
[25] = test system: CWR22R; test: Antiproliferative activity against human 22Rv1 cells assessed as T/C value at 3.2 uM incubated for 96 hrs by propidium iodide based 2D monolayer assay; format: functional; procedure, shortened: as §2
[26] = test system: VCaP; test: Antiproliferative activity against human VCaP cells assessed as T/C value at 1 x 10^-2 uM incubated for 96 hrs by propidium iodide based 2D monolayer assay; format: functional; procedure, shortened: as §2
[27] = test system: LNCaP; test: Antiproliferative activity against human LNCAP cells assessed as T/C value at 1 x 10^2 uM incubated for 96 hrs by propidium iodide based 2D monolayer assay; format: functional; procedure, shortened: as §2
[28] = test system: CWR22R; test: Antiproliferative activity against human 22Rv1 cells assessed as T/C value at 3.2 x 10^1 uM incubated for 96 hrs by propidium iodide based 2D monolayer assay; format: functional; procedure, shortened: as §2
[29] = test system: LNCaP; test: Antiproliferative activity against human LNCAP cells assessed as T/C value at 3.2 uM incubated for 96 hrs by propidium iodide based 2D monolayer assay; format: functional; procedure, shortened: as §2
[30] = test system: CWR22R; test: Antiproliferative activity against human 22Rv1 cells assessed as T/C value at 1 x 10^-1 uM incubated for 96 hrs by propidium iodide based 2D monolayer assay; format: functional; procedure, shortened: as §2
[31] = test system: CWR22R; test: Antiproliferative activity against human 22Rv1 cells assessed as T/C value at 3.2 x 10^-3 uM incubated for 96 hrs by propidium iodide based 2D monolayer assay; format: functional; procedure, shortened: as §2
[32] = test system: LNCaP; test: Antiproliferative activity against human LNCAP cells assessed as T/C value at 3.2 x 10^-1 uM incubated for 96 hrs by propidium iodide based 2D monolayer assay; format: functional; procedure, shortened: as §2
[33] = test system: LNCaP; test: Antiproliferative activity against human LNCAP cells assessed as T/C value at 3.2 x 10^-3 uM incubated for 96 hrs by propidium iodide based 2D monolayer assay; format: functional; procedure, shortened: as §2
[34] = test system: LNCaP; test: Antiproliferative activity against human LNCAP cells assessed as T/C value at 3.2 x 10^1 uM incubated for 96 hrs by propidium iodide based 2D monolayer assay; format: functional; procedure, shortened: as §2
[35] = test system: VCaP; test: Antiproliferative activity against human VCaP cells assessed as T/C value at 3.2 x 10^-2 uM incubated for 96 hrs by propidium iodide based 2D monolayer assay; format: functional; procedure, shortened: as §1
[36] = test system: CWR22R; test: Antiproliferative activity against human 22Rv1 cells assessed as reduction in cell growth incubated for 96 hrs by propidium iodide based 2D monolayer assay; format: functional
Procedure, shortened: as §2, with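 “After” for “Cells were kept in RPMI 1640 with 25 mM HEPES, 10% FCS and gentamicin at 37 °C under 5% CO2, and plated at 4,000-20,000 cells/well. After”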

[37] = test system: VCaP; test: Antiproliferative activity against human VCaP cells assessed as reduction in cell growth incubated for 96 hrs by propidium iodide based 2D monolayer assay; format: functional; procedure, shortened: as §1
[38] = test system: DU-145; test: Antiproliferative activity against human DU145 cells assessed as T/C value at 1 x 10^2 uM incubated for 96 hrs by propidium iodide based 2D monolayer assay; format: functional; procedure, shortened: as §2
[39] = test system: LNCaP; test: Antiproliferative activity against human LNCAP cells assessed as T/C value at 1 x 10^-1 uM incubated for 96 hrs by propidium iodide based 2D monolayer assay; format: functional; procedure, shortened: as §2
[40] = test system: CWR22R; test: Antiproliferative activity against human 22Rv1 cells assessed as T/C value at 1 uM incubated for 96 hrs by propidium iodide based 2D monolayer assay; format: functional; procedure, shortened: as §2
[41] = test system: DU-145; test: Antiproliferative activity against human DU145 cells assessed as reduction in cell growth incubated for 96 hrs by propidium iodide based 2D monolayer assay; format: functional
Procedure, shortened: as §2, with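 “After” for “Cells were kept in RPMI 1640 with 25 mM HEPES, 10% FCS and gentamicin at 37 °C under 5% CO2, and plated at 4,000-20,000 cells/well. After”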

[42] = test system: VCaP; test: Antiproliferative activity against human VCaP cells assessed as T/C value at 1 x 10^1 uM incubated for 96 hrs by propidium iodide based 2D monolayer assay; format: functional; procedure, shortened: as §2
[43] = test system: CWR22R; test: Antiproliferative activity against human 22Rv1 cells assessed as T/C value at 1 x 10^2 uM incubated for 96 hrs by propidium iodide based 2D monolayer assay; format: functional; procedure, shortened: as §2

CC(=O)O[C@@]12CO[C@@H]1C[C@H](O)[C@@]1(C)C(=O)[C@H](O)C3=C(C)[C@@H](OC(=O)[C@H](O)[C@@H](NC(=O)OC(C)(C)C)c4ccccc4)C[C@@](O)([C@@H](OC(=O)c4ccccc4)[C@H]21)C3(C)C [DOCETAXEL ANHYDROUS]
Activity [1]: 19.8% | Time [2]: 6.3 days | T/C [3]: 22.4% | Activity [4]: Active | Time [5]: 43.2 days | Activity [6]: Active | survival at 49 day [7]: 100%

CNC(=O)c1ccc(N2C(=S)N(c3ccc(C#N)c(C(F)(F)F)c3)C(=O)C2(C)C)cc1F [ENZALUTAMIDE]
T/C [8]: 85% | T/C [9]: 92% | T/C [10]: 85% | T/C [11]: 84% | T/C [12]: 57% | T/C [13]: 85% | T/C [14]: 106% | T/C [15]: 99% | T/C [16]: 98% | T/C [17]: 88% | T/C [18]: 65% | T/C [19]: 120% | T/C [20]: 101% | T/C [21]: 44% | T/C [22]: 96% | Activity [23]: Dose-dependent effect | IC70 [23]: 31.7 µM | T/C [24]: 100% | T/C [25]: 88% | T/C [26]: 106% | T/C [27]: 6% | T/C [28]: 57% | T/C [29]: 69% | T/C [30]: 93% | T/C [31]: 96% | T/C [32]: 77% | T/C [33]: 101% | T/C [34]: 28% | T/C [35]: 104% | Activity [36]: Dose-dependent effect | IC70 ([36]; 22Rv1, 96 h): 36.5 µM | Activity [37]: Dose-dependent effect | IC50 [37]: 53 µM | IC70 [37]: > 100 µM | T/C [38]: 19% | T/C [39]: 89% | T/C [40]: 93% | Activity [41]: Dose-dependent effect | IC50 ([41]; DU-145, 96 h): 32.3 µM | IC70 ([41]; DU-145, 96 h): 71.1 µM | T/C [42]: 85% | T/C [43]: 13%
